Source: ChEMBL document CHEMBL2390920, “8-Benzamidochromen-4-one-2-carboxylic acids: potent and selective agonists for the orphan G protein-coupled receptor GPR35” (J Med Chem, 2013)

What was measured:
[1] = target: T1, G-protein coupled receptor 55 (Homo sapiens, UniProt Q9Y2T6); assay: Agonist activity at human GPR55 expressed in CHO cells assessed as induction of beta-arrestin recruitment at 10 uM after 90 mins by beta-galactosidase reporter gene assay relative to lysophosphotidylinositol; assay type: functional, cell-based
T1 sequence (Q9Y2T6 whole entry): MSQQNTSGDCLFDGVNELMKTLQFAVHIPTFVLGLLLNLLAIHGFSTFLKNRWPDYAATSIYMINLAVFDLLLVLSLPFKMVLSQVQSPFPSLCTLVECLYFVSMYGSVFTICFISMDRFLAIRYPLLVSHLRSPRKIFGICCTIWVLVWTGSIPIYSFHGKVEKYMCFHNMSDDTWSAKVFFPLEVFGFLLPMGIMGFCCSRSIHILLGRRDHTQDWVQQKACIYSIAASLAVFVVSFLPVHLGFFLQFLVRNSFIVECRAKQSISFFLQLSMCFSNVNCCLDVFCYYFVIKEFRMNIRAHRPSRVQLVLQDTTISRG
In short: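 Human GPR55 PathHunter CHO cells, 20000 cells/well seeded the day before, received test compound at 10 µM (final DMSO ≤1%) for 90 min. Detection reagent was then added and luminescence read after 60 min. Signal was normalized to that of 1 µM LPI.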

[2] = target: G protein-coupled receptor GPR35 (Rattus norvegicus) (UniProt Q33BM1); assay: Agonist activity at rat GPR35 expressed in CHO cells assessed as induction of beta-arrestin recruitment at 10 uM after 90 mins by beta-galactosidase reporter gene assay relative to zaprinast; assay type: cell-based
G protein-coupled receptor GPR35 (Rattus norvegicus), sequence (Q33BM1 as listed by the source): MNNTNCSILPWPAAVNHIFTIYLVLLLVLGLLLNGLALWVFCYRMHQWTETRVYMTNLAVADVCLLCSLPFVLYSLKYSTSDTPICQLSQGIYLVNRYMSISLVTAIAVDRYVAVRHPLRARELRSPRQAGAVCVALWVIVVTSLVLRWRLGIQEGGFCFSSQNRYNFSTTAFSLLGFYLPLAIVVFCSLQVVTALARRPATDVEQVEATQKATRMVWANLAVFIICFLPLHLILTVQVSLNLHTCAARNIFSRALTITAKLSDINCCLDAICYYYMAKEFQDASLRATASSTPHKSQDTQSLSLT
In short: (§1)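 Rat GPR35 expressed by transfecting a parental CHO β-arrestin-EA line; cells seeded at 20000/well the day before. Compounds (final DMSO ≤1%) were incubated 90 min, followed by detection reagent and a luminescence read after 60 min.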

[3] = target: G-protein coupled receptor 35 (Mus musculus) (UniProt Q9ES90); assay: Agonist activity at mouse GPR35 expressed in CHO cells assessed as induction of beta-arrestin recruitment at 10 uM after 90 mins by beta-galactosidase reporter gene assay; assay type: cell-based
G-protein coupled receptor 35 (Mus musculus), sequence (Q9ES90 whole entry): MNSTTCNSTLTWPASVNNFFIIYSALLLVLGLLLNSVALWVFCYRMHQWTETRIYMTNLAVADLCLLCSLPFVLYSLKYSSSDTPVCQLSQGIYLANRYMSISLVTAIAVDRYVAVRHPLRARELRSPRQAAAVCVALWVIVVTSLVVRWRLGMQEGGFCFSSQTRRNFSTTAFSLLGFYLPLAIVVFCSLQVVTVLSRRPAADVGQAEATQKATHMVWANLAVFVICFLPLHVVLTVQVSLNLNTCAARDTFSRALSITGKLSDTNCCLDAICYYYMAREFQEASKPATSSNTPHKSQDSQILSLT
In short: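 Mouse GPR35 introduced by transfection into a CHO β-arrestin-EA line; 20000 cells/well plated the day prior. After 90 min of compound exposure (final DMSO ≤1%), detection reagent was added and luminescence read after 60 min.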

[4] = target: T2, G-protein coupled receptor 35 (Homo sapiens, UniProt Q9HC97); assay: Agonist activity at human GPR35 expressed in CHO cells assessed as induction of beta-arrestin recruitment after 90 mins by beta-galactosidase reporter gene assay; assay type: cell-based
T2 sequence (Q9HC97 whole entry, the tested form may be a part): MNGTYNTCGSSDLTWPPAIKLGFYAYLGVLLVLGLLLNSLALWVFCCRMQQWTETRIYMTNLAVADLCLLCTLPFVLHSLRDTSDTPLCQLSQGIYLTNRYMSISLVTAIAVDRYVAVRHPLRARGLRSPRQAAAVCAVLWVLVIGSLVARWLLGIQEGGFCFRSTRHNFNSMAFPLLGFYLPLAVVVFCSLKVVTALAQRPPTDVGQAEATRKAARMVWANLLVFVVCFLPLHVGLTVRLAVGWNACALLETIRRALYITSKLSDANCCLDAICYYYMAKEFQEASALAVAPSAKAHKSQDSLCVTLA
In short: (§2)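 PathHunter enzyme-fragment complementation in CHO cells stably expressing β-arrestin-EA and tagged human GPR35, seeded at 20000 cells/well the day before. DMSO dilutions were further diluted 1:10 (final DMSO ≤1%). Cells were incubated 90 min, then detection reagent was added and luminescence read after 60 min.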

[5] = target: T2, G-protein coupled receptor 35; assay: Agonist activity at human GPR35 expressed in CHO cells assessed as induction of beta-arrestin recruitment at 10 uM after 90 mins by beta-galactosidase reporter gene assay relative to zaprinast; assay type: cell-based; in short: as §2
[6] = target: T1, G-protein coupled receptor 55; assay: Antagonist activity at human GPR55 expressed in CHO cells assessed as inhibition of lysophosphotidylinositol-induced beta-arrestin recruitment at 10 uM preincubated for 30 mins followed by lysophosphotidylinositol induction by beta-galactosidase reporter gene assay relative to control; assay type: functional, cell-based
In short: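 Human GPR55 PathHunter CHO cells were preincubated 30 min with compound, then stimulated with LPI (final 1 µM). After 90 min, detection reagent was added and luminescence read 60 min later. Screening was at 10 µM; full concentration-inhibition curves were run for selected compounds to give IC50.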

[7] = target: G protein-coupled receptor GPR35 (Rattus norvegicus, UniProt Q33BM1); assay: Agonist activity at rat GPR35 expressed in CHO cells assessed as induction of beta-arrestin recruitment after 90 mins by beta-galactosidase reporter gene assay; assay type: cell-based; in short: as §1
G protein-coupled receptor GPR35, sequence (Q33BM1 whole entry): as the sequence (Q33BM1 as listed by the source) above

[8] = target: G protein-coupled receptor GPR35 (Rattus norvegicus) (UniProt Q33BM1); assay: Agonist activity at rat GPR35 expressed in CHO cells assessed as induction of beta-arrestin recruitment at 10 uM after 90 mins by beta-galactosidase reporter gene assay; assay type: cell-based; in short: as §1
[9] = target: T2, G-protein coupled receptor 35; assay: Agonist activity at human GPR35b expressed in CHO cells assessed as induction of beta-arrestin recruitment after 90 mins by beta-galactosidase reporter gene assay; assay type: cell-based
In short: (§3)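 CHO β-arrestin-EA parental line transfected with human GPR35b, seeded at 20000 cells/well the day before. Compounds in DMSO were diluted 1:10 in medium or PBS (final DMSO ≤1%). After 90 min of incubation, detection reagent was added and luminescence measured 60 min later. Screening was at 10 µM.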

[10] = target: T2, G-protein coupled receptor 35; assay: Agonist activity at human GPR35b expressed in CHO cells assessed as induction of beta-arrestin recruitment at 10 uM after 90 mins by beta-galactosidase reporter gene assay relative to zaprinast; assay type: cell-based; in short: as §3

Cc1cccc(C(=O)Nc2cccc3c(=O)cc(C(=O)O)oc23)c1
Activity [1]: 10% | Emax [2]: 71% | Activity [3]: 18% | EC50 [4]: 5.44 µM | Emax [5]: 70% | inhibition [6]: 25% | EC50 [7]: 2.75 µM

CC(=O)Nc1cccc2c(=O)cc(C(=O)O)oc12
Activity [1]: 1% | Activity [3]: 3% | EC50 [4]: 24.1 µM | Emax [5]: 91% | Activity [8]: 31%

O=C(Nc1cccc2c(=O)cc(C(=O)O)oc12)c1ccc(C(F)(F)F)cc1
Activity [1]: 1% | Activity [3]: 23% | EC50 [4]: 15.5 µM | Emax [5]: 81% | Activity [8]: 38% | inhibition [6]: 5%

O=C(O)c1cc(=O)c2cccc([N+](=O)[O-])c2o1
Activity [1]: -6% | Activity [3]: 4% | EC50 [4]: 46.3 µM | Emax [5]: 101% | Activity [8]: 38% | inhibition [6]: 32%

O=C(Nc1cc(F)cc2c(=O)cc(C(=O)O)oc12)c1ccc(Cl)c(Cl)c1
Activity [1]: 3% | Emax [2]: 80% | EC50 [9]: 0.106 µM | Activity [3]: 37% | EC50 [4]: 0.117 µM | Emax [5]: 131% | inhibition [6]: 54% | Emax [10]: 136% | EC50 [7]: 2.65 µM

O=C(Nc1cc(Cl)cc2c(=O)cc(C(=O)O)oc12)c1ccccc1
Activity [1]: 20% | Emax [2]: 65% | Activity [3]: 31% | EC50 [4]: 0.43 µM | Emax [5]: 115% | inhibition [6]: 23% | EC50 [7]: 2.84 µM

O=C(Nc1cc(Cl)cc2c(=O)cc(C(=O)O)oc12)c1ccc([N+](=O)[O-])cc1
Activity [1]: 8% | Emax [2]: 115% | Activity [3]: 18% | EC50 [4]: 1.71 µM | Emax [5]: 130% | inhibition [6]: 14% | EC50 [7]: 3.14 µM

Cc1cccc(C(=O)Nc2cc(Cl)cc3c(=O)cc(C(=O)O)oc23)c1
Activity [1]: 4% | Emax [2]: 92% | Activity [3]: 31% | EC50 [4]: 1.22 µM | Emax [5]: 102% | inhibition [6]: 40% | EC50 [7]: 2.1 µM

O=C(Nc1cc(Br)cc2c(=O)cc(C(=O)O)oc12)c1ccccc1
Activity [1]: 23% | Emax [2]: 75% | Activity [3]: 40% | EC50 [4]: 0.303 µM | Emax [5]: 110% | inhibition [6]: 21% | EC50 [7]: 2.75 µM

CCOc1ccc(C(=O)Nc2cc(Br)cc3c(=O)cc(C(=O)O)oc23)cc1
Activity [1]: -1% | Emax [2]: 74% | Activity [3]: 36% | EC50 [4]: 0.634 µM | Emax [5]: 99% | inhibition [6]: 39% | EC50 [7]: 1.36 µM

O=C(Cc1ccccc1)Nc1cccc2c(=O)cc(C(=O)O)oc12
Activity [1]: -11% | Activity [3]: 19% | EC50 [4]: 8.96 µM | Emax [5]: 107% | Activity [8]: 47% | inhibition [6]: 26%

O=C(Nc1cc(Br)cc2c(=O)cc(C(=O)O)oc12)c1ccc(Cl)c(Cl)c1
Activity [1]: 16% | Emax [2]: 62% | EC50 [9]: 0.0272 µM | Activity [3]: 29% | EC50 [4]: 0.0154 µM | Emax [5]: 110% | inhibition [6]: 47% | Emax [10]: 109% | EC50 [7]: 3.25 µM

N#Cc1ccc(C(=O)Nc2cc(Br)cc3c(=O)cc(C(=O)O)oc23)cc1
Activity [1]: 0% | Emax [2]: 99% | Activity [3]: 41% | EC50 [4]: 0.399 µM | Emax [5]: 108% | inhibition [6]: 38% | EC50 [7]: 2.26 µM

COc1ccc(C(=O)Nc2cc(Cl)cc3c(=O)cc(C(=O)O)oc23)cc1
Activity [1]: -2% | Emax [2]: 86% | EC50 [9]: 0.0286 µM | Activity [3]: 34% | EC50 [4]: 0.0168 µM | Emax [5]: 110% | inhibition [6]: 47% | Emax [10]: 125% | EC50 [7]: 1.83 µM

CCC(=O)Nc1cccc2c(=O)cc(C(=O)O)oc12
Activity [1]: 15% | Activity [3]: 12% | EC50 [4]: 13.4 µM | Emax [5]: 119% | Activity [8]: 30% | inhibition [6]: 16%

O=C(Nc1cccc2c(=O)cc(C(=O)O)oc12)c1cccc([N+](=O)[O-])c1
Activity [1]: 12% | Activity [3]: 26% | EC50 [4]: 6.97 µM | Emax [5]: 112% | Activity [8]: 32% | inhibition [6]: 20%

COC(=O)CC(=O)Nc1cccc2c(=O)cc(C(=O)O)oc12
Activity [1]: -4% | Emax [2]: 89% | Activity [3]: 15% | EC50 [4]: 20.2 µM | Emax [5]: 87% | inhibition [6]: 31% | EC50 [7]: 6.65 µM

O=C(O)c1cc(=O)c2cccc(NC(=O)C3CCCCC3)c2o1
Activity [1]: 17% | Emax [2]: 79% | Activity [3]: 38% | EC50 [4]: 4.2 µM | Emax [5]: 118% | inhibition [6]: 16% | EC50 [7]: 1.2 µM

Nc1cc(Br)cc2c(=O)cc(C(=O)O)oc12
Activity [1]: 4% | Activity [3]: 18% | EC50 [4]: 12.6 µM | Emax [5]: 84% | Activity [8]: 40% | inhibition [6]: 17%

O=C(O)c1cc(=O)c2cc(F)cc(NC(=O)c3cccc(Cl)c3Cl)c2o1
Activity [1]: 5% | Emax [2]: 82% | EC50 [9]: 0.873 µM | EC50 [4]: 0.382 µM | Emax [5]: 106% | inhibition [6]: 40% | Emax [10]: 104% | EC50 [7]: 3.13 µM

O=C(Nc1cccc2c(=O)cc(C(=O)O)oc12)c1ccccc1
Activity [1]: 3% | Activity [3]: 13% | EC50 [4]: 4.91 µM | Emax [5]: 107% | Activity [8]: 39% | inhibition [6]: 24%

Cc1ccc(C(=O)Nc2cccc3c(=O)cc(C(=O)O)oc23)cc1
Activity [1]: 6% | Activity [3]: 43% | EC50 [4]: 1.38 µM | Emax [5]: 104% | Activity [8]: 43% | inhibition [6]: 16%

CCOC(=O)c1cc(=O)c2cc(F)cc(NC(=O)c3ccc(OC)cc3)c2o1
Activity [1]: -1% | Activity [3]: 7% | EC50 [4]: 0.112 µM | Emax [5]: 80% | Activity [8]: 1% | inhibition [6]: 26%
